In ChEMBL document CHEMBL1134636, “Structure-activity studies on nociceptin analogues: ORL1 receptor binding and biological activity of cyclic disulfide-containing analogues of nociceptin peptides” (J Med Chem, 2001) one finds IC50, Emax and EC50 data, which are given here for 1 compound.

Peptide text beside a SMILES is read from it.

The target in experiment [1] is T1, Nociceptin receptor (Homo sapiens, UniProt P41146). Briefly: Displacement of [3H]NC from human ORL1 receptor expressing HEK293 cell membrane. Type of experiment: cell membranes. In general terms: In a radioligand displacement assay an active substance lowers the binding of a labelled ligand.
T1 sequence (P41146 whole entry): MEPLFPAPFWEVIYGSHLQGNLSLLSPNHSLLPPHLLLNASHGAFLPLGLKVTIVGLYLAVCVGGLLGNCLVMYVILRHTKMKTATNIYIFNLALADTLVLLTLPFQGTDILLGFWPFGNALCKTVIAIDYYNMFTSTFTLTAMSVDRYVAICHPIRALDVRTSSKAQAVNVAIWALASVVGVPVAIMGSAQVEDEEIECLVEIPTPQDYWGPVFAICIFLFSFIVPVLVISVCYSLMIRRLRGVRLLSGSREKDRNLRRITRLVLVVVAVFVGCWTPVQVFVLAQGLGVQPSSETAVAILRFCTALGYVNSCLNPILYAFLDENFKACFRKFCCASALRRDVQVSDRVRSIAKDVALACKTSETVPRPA
In experiment [2] the target is T1, Nociceptin receptor. In words: Efficacy for human ORL1 receptor expressing HEK293 cell membrane. In kind it is functional, cell-based. Summed up:
(§1)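 Membranes from HEK-293 cells expressing human ORL1 (10 μg) were incubated for 30 min at 24 °C with peptides (0.01 nM to 10 μM) in 20 mM HEPES pH 7.4 with 100 mM NaCl, 10 mM MgCl₂, 1 mM EDTA, 5 μM GDP and 400 pM [³⁵S]GTPγS. Binding was read with WGA-coated SPA beads.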

Experiment [3] concerns the target T1, Nociceptin receptor. In words: Efficacy for human ORL1 receptor expressing HEK293 cells. Type of experiment: functional, cell-based. An outline of the steps:
as §1

With `C[C@@H](O)[C@H](NC(=O)[C@H](Cc1ccccc1)NC(=O)CNC(=O)CNC(=O)[C@@H](N)Cc1ccccc1)C(=O)NCC(=O)N[C@H]1CSSC[C@@H](C(=O)N[C@@H](CCCN=C(N)N)C(=O)N[C@@H](CCCCN)C(N)=O)NC(=O)[C@H](CO)NC(=O)[C@H](CCCCN)NC(=O)[C@H](CCCN=C(N)N)NC1=O` (HELM PEPTIDE1{F.G.G.F.T.G.C.R.K.S.C.R.K.[am]}$PEPTIDE1,PEPTIDE1,7:R3-11:R3$$$V2.0), at Nociceptin receptor [1], the IC50 (commonly the midpoint of a concentration-inhibition curve) came to 3.04 nM. Also, the Emax (commonly the greatest response seen or fitted, relative to the assay's reference) at Nociceptin receptor [2] came out at 120%. Moreover, the midpoint of the response on Nociceptin receptor [3], the EC50, lay at 156 nM.
